Assay results taken from ChEMBL document CHEMBL2062387, “Blockade of STAT3 activation by sorafenib derivatives through enhancing SHP-1 phosphatase activity” (Eur J Med Chem, 2012).
Activity calls are given as the source filed them. No cut-off for these calls is given here.

Key:
[1] = biological target: Tyrosine-protein phosphatase non-receptor type 6 (Homo sapiens) (UniProt P29350); assay: Induction of SHP1 activation in human PLC5 cells assessed as repression of CCND1 expression at 5 to 10 uM after 24 hrs by Western blot method; format: cell-based
Sequence of Tyrosine-protein phosphatase non-receptor type 6 (Homo sapiens) (P29350 whole entry): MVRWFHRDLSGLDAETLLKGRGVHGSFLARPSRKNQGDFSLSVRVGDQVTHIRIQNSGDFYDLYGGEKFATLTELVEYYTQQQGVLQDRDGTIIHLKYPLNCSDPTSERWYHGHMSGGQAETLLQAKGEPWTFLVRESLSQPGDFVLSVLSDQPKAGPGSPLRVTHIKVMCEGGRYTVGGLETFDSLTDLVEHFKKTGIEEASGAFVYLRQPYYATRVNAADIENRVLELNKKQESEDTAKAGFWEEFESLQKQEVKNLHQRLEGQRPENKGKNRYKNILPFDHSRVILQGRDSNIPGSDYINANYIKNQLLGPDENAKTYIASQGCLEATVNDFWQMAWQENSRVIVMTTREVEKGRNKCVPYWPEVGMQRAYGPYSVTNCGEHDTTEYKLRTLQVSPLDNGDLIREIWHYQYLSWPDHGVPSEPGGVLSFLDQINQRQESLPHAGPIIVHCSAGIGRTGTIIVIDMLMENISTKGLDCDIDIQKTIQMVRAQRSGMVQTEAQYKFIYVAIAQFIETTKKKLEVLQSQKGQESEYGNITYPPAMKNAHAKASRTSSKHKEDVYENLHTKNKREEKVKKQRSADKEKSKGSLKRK
Summary of the method: (§1)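 PLC5 cells were treated at 5 and 10 µM for 24 h in serum-free medium. Lysates were immunoblotted for p-STAT3 (Tyr705), STAT3, Mcl-1, cyclin D1, survivin, SOCS-1, SOCS-3 and PARP.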

[2] = biological target: Tyrosine-protein phosphatase non-receptor type 6 (Homo sapiens) (UniProt P29350); assay: Induction of SHP1 activation in human PLC5 cells assessed as reduction of p-STAT3 at 5 to 10 uM after 24 hrs by Western blot method; format: cell-based; summary of the method: as §1
[3] = biological target: Tyrosine-protein phosphatase non-receptor type 6 (Homo sapiens) (UniProt P29350); assay: Induction of SHP1 activation in human PLC5 cell lysate after 24 hrs; format: cell-based
Summary of the method: (§2)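 PLC5 cells were treated with compound for 24 h. SHP-1 was immunoprecipitated from lysates and its phosphatase activity measured with the EnzChek tyrosine phosphatase kit. Mean ± SD, N = 3.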

[4] = biological target: Tyrosine-protein phosphatase non-receptor type 6 (Homo sapiens) (UniProt P29350); assay: Induction of SHP1 activation in human PLC5 cell lysate at 10 uM after 24 hrs; format: cell-based; summary of the method: as §2
[5] = biological target: Tyrosine-protein phosphatase non-receptor type 6 (Homo sapiens) (UniProt P29350); assay: Induction of SHP1 activation in human PLC5 cells assessed as effect on SOCS-1 level at 5 to 10 uM after 24 hrs by Western blot method; format: cell-based; summary of the method: as §1
[6] = biological target: Tyrosine-protein phosphatase non-receptor type 6 (Homo sapiens) (UniProt P29350); assay: Induction of SHP1 activation in human PLC5 cells assessed as PARP cleavage at 5 to 10 uM after 24 hrs by Western blot method; format: cell-based; summary of the method: as §1
[7] = biological target: Tyrosine-protein phosphatase non-receptor type 6 (Homo sapiens) (UniProt P29350); assay: Induction of SHP1 activation in human PLC5 cells assessed as repression of Mcl-1 expression at 5 to 10 uM after 24 hrs by Western blot method; format: cell-based; summary of the method: as §1
[8] = Growth inhibition of human PLC5 cells after 24 hrs by MTT assay; format: functional, cell-based; conditions: PLC5, 24 h
Summary of the method: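 PLC5 cells were grown in DMEM with 10% FBS, penicillin, streptomycin and amphotericin B at 37 °C in 5% CO2. Cells were seeded in 96-well plates for 24 h, then exposed to agents in DMSO (0.1% final) in DMEM for 24 h; range 0.1–15 µM. MTT at 0.5 mg/mL was added for 2 h and absorbance read at 570 nm. Six replicates; IC50 derived.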

[9] = biological target: Tyrosine-protein phosphatase non-receptor type 6 (Homo sapiens) (UniProt P29350); assay: Induction of SHP1 activation in IL-6-stimulated human PLC5 cells assessed as reduction of p-STAT3 at 10 uM after 24 hrs by ELISA; format: cell-based
Summary of the method: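 PLC5 cells were pre-stimulated with IL-6 at 25 ng/mL for 30 min, then treated with 10 µM compound for 24 h. Phospho-STAT3 was measured by ELISA against a DMSO control. Mean ± SD, N = 3.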

[10] = biological target: Tyrosine-protein phosphatase non-receptor type 6 (Homo sapiens) (UniProt P29350); assay: Induction of SHP1 activation in human PLC5 cells assessed as repression of survivin expression at 5 to 10 uM after 24 hrs by Western blot method; format: cell-based; summary of the method: as §1
[11] = biological target: Tyrosine-protein phosphatase non-receptor type 6 (Homo sapiens) (UniProt P29350); assay: Induction of SHP1 activation in human PLC5 cells assessed as effect on SOCS-3 level at 5 to 10 uM after 24 hrs by Western blot method; format: cell-based; summary of the method: as §1
[12] = biological target: Tyrosine-protein phosphatase non-receptor type 6 (Homo sapiens) (UniProt P29350); assay: Induction of SHP1 activation in human PLC5 cells at 1 to 15 uM after 24 hrs; format: cell-based; summary of the method: as §2
[13] = Ratio of SC-1 IC50 to compound IC50 for human PLC5 cells; format: functional
Mus musculus [14] = assay: Inhibition of STAT3 phosphorylation in tumor of athymic NCr mouse xenografted with PLC5 cells at 10 mg/kg, po once daily for 3 weeks by Western blot method; format: functional, organism-based; parameters: dose 10 mg/kg
Summary of the method: (§3)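 Tumors came from PLC5 xenografts in nude mice dosed at 10 mg/kg/day p.o. for three weeks, with vehicle Cremophor EL/ethanol (50:50). Tumor extracts were assayed for p-STAT3 by western blot and for SHP-1 phosphatase activity.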

Mus musculus [15] = assay: Induction of SHP1 activity in tumor of athymic NCr mouse xenografted with PLC5 cells at 10 mg/kg, po once daily for 3 weeks; format: functional, organism-based; parameters: dose 10 mg/kg; summary of the method: as §3
PLC5 = assay: Antitumor activity against PLC5 cells xenografted in athymic NCr mouse assessed as tumor growth inhibition at 10 mg/kg, po once daily for 3 weeks; format: functional, organism-based; parameters: dose 10 mg/kg
Summary of the method: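 Male NCr athymic nude mice, 5–7 weeks old, bearing PLC5 tumors. Dosing began when tumors reached 100 mm3: 10 mg/kg p.o. once daily for three weeks. Vehicle was Cremophor EL/95% ethanol (50:50), given to controls. Read-out was tumor growth.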

SMILES	IC50 [8]	Activity [9]	further results
N#Cc1ccc(Oc2cccc(NC(=O)Nc3ccc(Cl)c(C(F)(F)F)c3)c2)cc1 [SC-43]	0.5 µM	Active	Activity [1]: Active; Activity [2]: Active; Activity [3]: Dose-dependent effect; Activity [4]: Active; Activity [5]: inactive; Activity [6]: Active; Activity [7]: Active; Activity [10]: Active; Activity [11]: inactive
CNC(=O)c1cc(Oc2cccc(NC(=O)c3ccccc3)c2)ccn1	> 15 µM	inactive	
CNC(=O)c1cc(Oc2cccc(NS(=O)(=O)c3ccccc3)c2)ccn1	> 15 µM	inactive	
O=c1[nH]c2ccc(Oc3cccc(NS(=O)(=O)c4cccc(C(F)(F)F)c4)c3)cc2[nH]1	11.5 µM	Active	
Nc1ccc(Oc2cccc(NS(=O)(=O)c3cccc(C(F)(F)F)c3)c2)cc1N	> 15 µM	inactive	
Cc1ccc(NC(=O)Nc2ccc(Cl)c(C(F)(F)F)c2)cc1Oc1ccc(C#N)cc1	4.5 µM	Active	
Nc1cc(Oc2cccc(NC(=O)Nc3ccc(Cl)c(C(F)(F)F)c3)c2)ccc1[N+](=O)[O-]	1.2 µM	Active	
COc1ccc(CNC(=O)Nc2ccc(Oc3ccc(C#N)cc3)cc2)cc1OC	12.3 µM	Active	
CNC(=O)c1cc(Oc2cccc(NC(=O)Nc3cccc(F)c3)c2)ccn1	> 15 µM	inactive	
Nc1cc(Oc2cccc(NS(=O)(=O)c3cccc(C(F)(F)F)c3)c2)ccc1[N+](=O)[O-]	3.9 µM	Active	
Nc1ccc(Oc2cccc(NCc3cccc(OC(F)(F)F)c3)c2)cc1N	> 15 µM	inactive	
N#Cc1ccc(Oc2cccc(NC(=O)Nc3cccc(F)c3)c2)cc1	3.3 µM	Active	
O=c1[nH]c2ccc(Oc3cccc(NCc4cccc(OC(F)(F)F)c4)c3)cc2[nH]1	10.2 µM	Active	
N#Cc1ccc(Oc2cccc(NC(=O)c3ccccc3)c2)cc1	> 15 µM	inactive	
COc1ccc(CNC(=O)NCc2ccc(Oc3ccc(C#N)cc3)cc2)cc1OC	10.5 µM	Active	
N#Cc1ccc(Oc2ccc(CNC(=O)NCc3cccc(OC(F)(F)F)c3)cc2)cc1	> 15 µM	inactive	
Nc1cc(Oc2cccc(NCc3cccc(OC(F)(F)F)c3)c2)ccc1[N+](=O)[O-]	8.3 µM	Active	
C[C@@H](NC(=O)Nc1ccc(Oc2ccc(C#N)cc2)cc1)c1cccc2ccccc12	> 15 µM	inactive	
N#Cc1ccc(Oc2cccc(NS(=O)(=O)c3ccccc3)c2)cc1	> 15 µM	inactive	
CNC(=O)c1cc(Oc2cccc(NS(=O)(=O)c3cccc(C(F)(F)F)c3)c2)ccn1	8.4 µM	Active	
CNC(=O)c1cc(Oc2ccc(NC(=O)Nc3ccc(Cl)c(C(F)(F)F)c3)cc2)ccn1			Activity [12]: Active
N#Cc1ccc(Oc2cccc(NS(=O)(=O)c3cccc(C(F)(F)F)c3)c2)cc1	2.2 µM	Active	
N#Cc1ccc(Oc2ccc(CNC(=O)Nc3ccc(Cl)c(C(F)(F)F)c3)cc2)cc1	2.1 µM	Active	Activity [4]: Active; Ratio IC50 [13]: 4; inhibition (Mus musculus [14]): Active; Activity (Mus musculus [15]): Active; TGI (PLC5): Active
CNC(=O)c1cc(Oc2cccc(NCc3cccc(OC(F)(F)F)c3)c2)ccn1	> 15 µM	inactive	Activity [1]: inactive; Activity [2]: inactive; Activity [4]: inactive; Activity [5]: inactive; Activity [7]: inactive; Activity [10]: inactive; Activity [11]: inactive
N#Cc1ccc(Oc2cccc(NCc3cccc(OC(F)(F)F)c3)c2)cc1	> 15 µM	inactive	
